Measurements reported in ChEMBL document CHEMBL2010781, “2-Amidino analogs of glycine-amiloride conjugates: inhibitors of urokinase-type plasminogen activator” (Bioorg Med Chem Lett, 2012).
Active and inactive are the calls of the source. The calls are words filed in the database; no cut-off is given here.

How the values were obtained:
U-87MG ATCC = test: Cytotoxicity against human U87 cells by lactate dehydrogenase assay; type: functional, cell-based
Procedure, shortened: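 Cytotoxicity was read as release of cytosolic LDH from dying cells, following the kit manufacturer's protocol.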

[1] = Inhibition of trypsin using tosyl-Gly-Pro-Lys-pNA as substrate by spectrophotometry
[2] = target: Urokinase-type plasminogen activator (Homo sapiens, UniProt P00749); test: Inhibition of urokinase-type plasminogen activator using Glt-Gly-Arg-AMC as substrate by spectrofluorometry
[3] = Cytotoxicity against human U87 cells at 100 uM after 72 hrs by lactate dehydrogenase assay; type: functional, U-87MG ATCC; settings: in the assay text read “24 hrs” for “72 hrs”
Procedure, shortened: (§1)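 Cell death was scored as cytosolic LDH released into the medium, using the kit manufacturer's LDH protocol.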

[4] = target: Tissue-type plasminogen activator (Homo sapiens, UniProt P00750); test: Inhibition of tPA using CH3SO2-D-HHT-Gly-Arg-pNA as substrate by spectrophotometry
Sequence of Tissue-type plasminogen activator (P00750 whole entry): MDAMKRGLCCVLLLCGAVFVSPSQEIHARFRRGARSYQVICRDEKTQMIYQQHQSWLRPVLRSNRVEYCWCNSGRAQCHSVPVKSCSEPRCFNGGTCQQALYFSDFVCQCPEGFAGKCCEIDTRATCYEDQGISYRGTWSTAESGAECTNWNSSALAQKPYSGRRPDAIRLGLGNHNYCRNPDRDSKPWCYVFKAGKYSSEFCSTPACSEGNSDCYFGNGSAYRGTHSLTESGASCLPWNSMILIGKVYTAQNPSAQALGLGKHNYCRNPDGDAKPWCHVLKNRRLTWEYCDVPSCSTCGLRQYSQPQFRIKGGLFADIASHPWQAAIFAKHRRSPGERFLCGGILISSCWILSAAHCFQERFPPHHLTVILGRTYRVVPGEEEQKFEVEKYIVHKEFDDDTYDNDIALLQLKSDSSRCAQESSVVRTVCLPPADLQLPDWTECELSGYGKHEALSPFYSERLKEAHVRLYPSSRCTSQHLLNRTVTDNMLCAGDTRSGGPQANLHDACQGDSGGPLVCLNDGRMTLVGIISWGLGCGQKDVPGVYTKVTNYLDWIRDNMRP

Plasminogen = Plasminogen (Homo sapiens, UniProt P00747); test: Inhibition of plasmin using tosyl-Gly-Pro-Lys-pNA as substrate by spectrophotometry
Sequence of Plasminogen (P00747 97-580 limits assumed): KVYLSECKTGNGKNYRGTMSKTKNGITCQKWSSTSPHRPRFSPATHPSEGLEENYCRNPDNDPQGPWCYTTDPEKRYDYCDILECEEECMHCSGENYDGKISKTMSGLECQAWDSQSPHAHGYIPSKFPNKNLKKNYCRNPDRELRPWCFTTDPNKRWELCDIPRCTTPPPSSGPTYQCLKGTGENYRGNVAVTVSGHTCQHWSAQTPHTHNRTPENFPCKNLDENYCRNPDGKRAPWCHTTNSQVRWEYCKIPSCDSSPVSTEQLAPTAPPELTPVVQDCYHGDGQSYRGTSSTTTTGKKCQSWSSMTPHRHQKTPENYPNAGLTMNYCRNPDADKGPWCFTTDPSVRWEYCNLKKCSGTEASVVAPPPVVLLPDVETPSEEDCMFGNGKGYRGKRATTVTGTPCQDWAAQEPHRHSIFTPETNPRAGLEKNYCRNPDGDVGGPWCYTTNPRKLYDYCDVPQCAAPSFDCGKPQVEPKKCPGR
Sequence of Plasminogen (P00747 581-810 limits assumed): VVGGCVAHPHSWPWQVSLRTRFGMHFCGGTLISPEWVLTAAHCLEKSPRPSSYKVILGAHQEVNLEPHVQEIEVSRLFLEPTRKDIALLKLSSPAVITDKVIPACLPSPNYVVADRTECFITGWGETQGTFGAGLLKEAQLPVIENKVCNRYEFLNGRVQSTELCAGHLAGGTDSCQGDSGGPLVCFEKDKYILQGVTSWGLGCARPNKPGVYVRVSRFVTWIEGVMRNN

[5] = Cytotoxicity against human U87 cells at 250 uM after 24 hrs by lactate dehydrogenase assay; type: functional, U-87MG ATCC
Procedure, shortened: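 Human U87 glioma cells seeded at ten thousand per well and exposed to drug for 24–48 h at 37°C under 5% CO2. Cell death was read as cytosolic lactate dehydrogenase released from dying cells, assayed following the kit manufacturer's protocol.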

[6] = Cytotoxicity against human U87 cells at 250 uM after 72 hrs by lactate dehydrogenase assay; type: functional, U-87MG ATCC; procedure, shortened: as §1

| IC50 [1] | IC50 [2] | IC50 [4] | IC50 (Plasminogen) | Compound | Activity (U-87MG ATCC) | Activity [3] | Activity [5] | Activity [6] |
| --- | --- | --- | --- | --- | --- | --- | --- | --- |
| > 250 µM | – | – | – | N/C(=N\O)c1nc(Cl)c(NCC(=O)O)nc1N | inactive | – | – | – |
| > 250 µM | 3 µM | > 190 µM | > 250 µM | NC(N)=NC(=O)c1nc(Cl)c(NCC(=O)OCc2ccccc2)nc1N | – | 50% | – | – |
| > 250 µM | 17 µM | > 250 µM | > 250 µM | N=C(N)NC(=O)c1nc(Cl)c(NCC(=O)O)nc1N | inactive | – | – | – |
| > 250 µM | 237 µM | > 250 µM | – | N=C(N)c1nc(Cl)c(NCC(=O)O)nc1N | inactive | – | – | – |
| > 250 µM | 212 µM | > 250 µM | > 250 µM | N=C(N)c1ncc(NCC(=O)O)nc1N | inactive | – | – | – |
| – | 74 µM | 200 µM | > 250 µM | N=C(NO)c1nc(Cl)c(NCC(=O)OCc2ccccc2)nc1N | – | – | – | – |
| > 250 µM | 69 µM | > 250 µM | – | NC(=O)c1nc(Cl)c(NCC(=O)OCc2ccccc2)nc1N | – | – | – | – |
| – | 279 µM | > 250 µM | – | N=C(NO)c1ncc(NCC(=O)O)nc1N | – | – | – | – |
| > 250 µM | 47 µM | > 250 µM | > 250 µM | NC(N)=NC(=O)c1ncc(NCC(=O)O)nc1N | inactive | – | – | – |
| – | 231 µM | > 250 µM | > 250 µM | N=C(NO)c1nc(Cl)c(NCC(=O)O)nc1N | – | – | – | – |
| > 250 µM | – | – | – | N/C(=N\O)c1nc(Cl)c(NCC(=O)OCc2ccccc2)nc1N | inactive | – | – | – |
| > 250 µM | – | – | – | N/C(=N\O)c1ncc(NCC(=O)O)nc1N | inactive | – | – | – |
| > 250 µM | 4 µM | 200 µM | > 250 µM | N=C(N)c1nc(Cl)c(NCC(=O)OCc2ccccc2)nc1N | – | – | – | 50% |

| Compound | IC50 [1] | IC50 [2] | IC50 [4] | IC50 (Plasminogen) | Activity (U-87MG ATCC) | Activity [3] | Activity [5] | Activity [6] |
| --- | --- | --- | --- | --- | --- | --- | --- | --- |
| N=C(N)NC(=O)c1nc(Cl)c(N)nc1N [AMILORIDE] | > 250 µM | – | 220 µM | > 250 µM | – | – | 50% | – |
